The EternaBench riboswitch data

Test system: MS2 coat protein
Experiment: apparent Kd, MS2 coat protein; higher = weaker binding; RNA-MaP array; FMN 200 µM where present
Procedure, shortened: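 Stalled E. coli RNA polymerase transcribed the designs on Illumina sequencing-chip clusters. SNAP-549-labelled MS2 coat protein was titrated from 0.7 or 1.5 nM, doubling to 3 µM, without and then with constant ligand, in 100 mM Tris-HCl pH 7.5, 80 mM KCl, 4 mM MgCl2, BSA, DTT, yeast tRNA and Tween-20. Per-cluster binding curves were fitted to green signal normalised to red-channel RNA signal and control-cluster median Fmax. The apparent Kd is the median of the filtered fits.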

[1] = designed as: OFF switch for flavin mononucleotide, no ligand
[2] = ligand present: flavin mononucleotide, designed as: OFF switch for flavin mononucleotide
[3] = designed as: ON switch for flavin mononucleotide, no ligand
[4] = ligand present: flavin mononucleotide, designed as: ON switch for flavin mononucleotide

Sequence	apparent Kd [1] [nM]	apparent Kd [2] [nM]	apparent Kd [3] [nM]	apparent Kd [4] [nM]
GCCUUAUCGGUCAGGAUAUACACCCGUCACUCCUUGUAGAAGGGACAUGAGGAUCACCCAUGUACAUUACAUUG	31.3	28.1		
GUGCCUUGGAAGAAGGCCGAUAGCAAAGCUAUCGGAGGAUAUUCAUACCGGAAACGGACAUGAGGAUCACCCAUGUGGCACAAA			15.3	6.96
AAGCGAGGGACAGGAUAUGCGGCGGAACUCGCCGCAGAAGGGUCGACAUGAGGAUCACCCAUGUCCUUACGCUCCAAGUAGUGG			131	425
UGUUUUCAUGUAGGAUAUGCUUGUCGUAGAUACGCAGAAGGACAUGAGGAUCACCCAUGUUAAUGCUACAGAUUUUAGUUUCUU	19.5	102		
AAAAAGGGAGGAUAUACAUGAGGAUCACCCAUGUGAAAAAAAAAAAAAAAAAAAAAAAGUAGAAGGCCCAAAAA	67.1	53.8		
GAAAACUGAGGAUAUACUUUGGGAAAAGAAAAGAUGAUGUUACAUGAGGAUCACCCAUGUAGAAGGCAGAAAAA	25.9	36		
AUAUGUGUCGAGAAGGGCUCACGUAACGGAACAGCAGGAUAUCGACAUGAGGAUCACCCAUGUCGGAACGAACGGAUCUUUACU	7.22	8.53		
GUCCCGAGGGAGAAGGGCUAGGAGGUCCAGCUUAUGUGUGUUGCAACAUGAGGAUCACCCAUGUAGCAGGAUAUCCCUUGUACA	52.2	219		
GCAGGCUUCGAGAAGGACAUGAGGAUCACCCAUGUGCGUGUGAAGCAGCCGUGAGGCUGCAUCAUGUAGGAUAUCGGAGUCUGC	70.8	573		
GAUCUCGUCUAGAAGGUGUAAUAUAUAGUAGUACAAGGAUAUAGACAUGAGGAUCACCCAUGUCGUGCCUGGGCUCAUCUUAAA	5.92	7.64		
UGGGUUUGUAGUUACAUCCCUACACAGGAUAUGGGUAGUUACAUGAGGAUCACCCAUGUUCGAACUCAGAAGGGUGGAUCGUUG			85.3	11.3
GUAGAGUAAGGAUAUAGUGAAUAGGAUAGAAUGGUUAGAAACUAGAAGGUACAUGAGGAUCACCCAUGUAAUGU	23.6	21.2		
AAUGGCUAGCGCUCUGGAACUGCACAGGAUAUGAAGAGCUACAUGAGGAUCACCCAUGUUUAAAAUCAGAAGGGUGAGUAUCAG			166	16.2
CCUAAGGACACAGGAUAUAGCGUGGUUGCUGGGCUCCAACGGCGAGCGGCGCUAGAAGGGUGACCACAUGAGGAUCACCCAUGU			532	162
GUAGCUAUCGGAGGAUAUUCAUAGCGGAAACGGACAUGAGGAUCACCCAUGUGGCUAAAGCCUUGGGAGAAGGCCGAUAGCUAC			25.8	6.64
CUUUUGUGAGGAUAUCAGUAGUAAAAAUAUAAAAUUACUACUGAGAAGGCACAUGAGGAUCACCCAUGUUCCUC	39.7	244		
UCUCGAUGUGUAGGAUAUCUGAUUACUAUGACAAGAGAAGGGCACAUGAGGAUCACCCAUGUGGAGGACCACUGGUUCAGAUUA	31.2	49.3		
GGAUAGGACAGAGGAUAUACGUGCUAGAGAUGCUAGCAAAAUUUCCUCACAUGAGGAUCACCCAUGUAGAAGGCUGUCCUAUCG	15.8	393		
AAGGAGUGAGGAUAUGCUGCUCGUCACUUGCGUGAUGAGUAGCAGAAGGCACAUGAGGAUCACCCAUGUAAAGA	44.9	54.5		
GAGGACUGAAUAAUAAGUAGAAAUACAUGAGGAUCACCCAUGUAGGAUAUCGUCAGGAAUACUGACGAGAAGGACAUACAGUCC	14.1	18.1		
GGACAUGUCGUCUACAUGAGGAUCACCCAUGUCGAUAGACAUGAGGAUAUCGAUACAAAUUGUAUCGAGAAGGCAUGCAGGUCC			18.7	17.7
GUAACAUGAGGAUCACCCAUGUCGUGCUAGAUGAGUUCUGGUGAGGAUAUACAUGGUAAAUAACUGUAGAAGGUGCUGGGUACA			159	167
GUGCACACUCGAGGAUAUCGGAGAGGACUCCUUCGAGAAGGCGAUUCGUGCCGUGUUAUUCUGGACAUGAGGAUCACCCAUGUG			126	38.2
GGGUACAUGGGAGGAUAUCAUGUAGAUACAUGAGGAUCACCCAUGUCGAUGGAGACAUCGGAGAUUGAGAAGGCCCAUGUACCG			696	36.1
AUUAUGUUAGGAUAUGCUUAUGGUGGAUAGUCGGAUAUGAUGCAGAAGGGACAUGAGGAUCACCCAUGUACUGA	22.4	22.1		
UUGGACGUCGUAGGAUAUUUAGGAUAUUCCUACAUGAGGAUCACCCAUGUUGACAUGGAAGAAGGACAGAAGGACGAUGUCCAU			24.1	8.23
CAAGUCAUAGCUUCUUAGCCAGCCAGAAGGGUCUACAUGAGGAUCACCCAUGUGGUCUCGAAGGGACAGGAUAUGGAGGGCGUA	11.1	37.7		
UUUUUUGUUGUGAGGAUAUCGUAUUCUUUUUGUUACGAGAAGGCACAUGAGGAUCACCCAUGUUUCUUGAUGUU	15.8	27.3		

Sequence	apparent Kd [1] [nM]	apparent Kd [2] [nM]	apparent Kd [3] [nM]	apparent Kd [4] [nM]
GUGGCUAGUGCAGGAUAUUAGUGCGUGUAGUAUUGAGAAGGGCACAUGAGGAUCACCCAUGUGAUCAAUCACUGUUAAGGUCGC	79.7	76.5		
GUCAGCUCGUGAGGAUAUACAACACUGCUUCGGCAGUGUAUUAAGAUCACAUGAGGAUCACCCAUGUAGAAGGCACCAGCUGAU	16.3	215		
AUAUCUAUAUCAGGAUAUGGACAGGCCUGUCCGUAUUGAGACAGUAACAUGAGGAUCACCCAUGUCCAGAAGGGAUCGAUAUAU	38.6	41.8		
AUAUAUAACUAAGGAUAUCUGUAUUUUGUUGAAACAUGAGGAUCACCCAUGUUCAUGAAAUUAUAGGAGAAGGUAGAUAUAUAU			4.93	4.54
CCACGUCCCAUUAACAUGAGGAUCACCCAUGUCAAAAGACAUGAGGAUAUGCUACCUAAUUGGUAGCAGAAGGCAUGGACGUGG			953	87.8
AAAAAAAAAAGGCAGGAUAUCUAAAAAAAAACAUGAGGAUCACCCAUGUAAAAAAAAAAAAAGUGGGAGAAGGGCCAAAAAAAAAA			35.9	18.1
GGGUACAUCGGAGGAUAUCAUGUAGACACAUGAGGAUCACCCAUGUCGAUGGAGACAUCGGAGAUUGAGAAGGCCGAUGUACCG			435	23.9
ACAUGAGGAUCACCCAUGUUCACAUAGGAUAUUGAUUUUAUUGGUUUUAGAAUAGUUAUUAAGCUCAAGAAGGAUGCCAGUUGU			12.4	9.97
GAUCAACAUGAGGAUCACCCAUGUGAGGAUAUGAUACUAUGUACUUCGGUACAUAGUAUCAGAAGGCACAUAAA	67.9	218		
UGGCCGAAGUUAGGAUAUUGGUUAGGGACGGACUAAGAAGGAGCACAUACAUGAGGAUCACCCAUGUUAGAAGAAGAUCCUCCA	29.3	26.7		
AUAAACGAUCAGGAUAUAUCAAAUCAUAGCUUGAUAGAAGGGAUCACAUGAGGAUCACCCAUGUGAUCUUCUUA	14	15.8		
AGUCAUACAGGAUAUACAUGAGGAUCACCCAUGUAUAUCCUACAUGGGUGAUCCUCAUGUAGAAGGGUAUGACA	13.5	11.6		
ACGGCUAACCCAGUUUAGAUCUCAAGAAGGGUACACUGGGCAAGGUACAUGAGGAUCACCCAUGUACAGGAUAUUGAGAUGAGA	12.1	34.1		
UUUGAAUAGGUAGGAUAUACAUACAUUCCUACAUUACUAACAUGAGGAUCACCCAUGUAUACAUUGUAGAAGGACCAGAUUGAU	26.1	23.9		
GGGCCGGUGGAGAAGGAGCUUACGAAACGUAGGCUAGGAUAUCCACAUGAGGAUCACCCAUGUGGGAAUAUCUGAUUUUCGCAG	4	5.26		
CUUUAGUGAGGAUAUUAGUAGUAAUACAAUAGUAUUACUACUGAGAAGGCACAUGAGGAUCACCCAUGUUCCUC	27.8	292		
UGGUACAUCGGAGGAUAUCAUGUAUAGACAUGAGGAUCACCCAUGUCGUACGAGAGUACGGAGAUUGAGAAGGCCGAUGUACCU			21	16.6
GUACCUUAUGAGAAGGCGAUCAUAAAACGUGAUCGAGGAUAUCAUGAAAACAUGAGGAUCACCCAUGUAUGGGUAUUAUGGUAC			36	19.3
AUUUAUUUUGUGAGGAUAUGCAGGAUCUAGCUCCAGUAGAAGGCACAUGAGGAUCACCCAUGUGGGUCCGAGAC	22.9	111		
GGAUCUUGGGUCAGGAUAUGCUGACAGCCAUGUCAGCAGAAGGGACAUGAGGAUCACCCAUGUGCUCGGUUUUG	10.3	18.1		
AGAAAGGUAGGAUAUACGAAAAAAAAGGGUAGAAAAAAAACACAUGAGGAUCACCCAUGUAGAAGGACCAAAGA	28.9	96.6		
UAAAUGUGAGGAUAUUCGAAUAACACGGAGACGUGUUGUUCGGAGAAGGCACAUGAGGAUCACCCAUGUUCCUU	22.7	219		
UUUACAUGAGGAUCACCCAUGUUUAGAAAGAUUAAUUUAAGUGAGGAUAUACAUAAUAAUAAAUUGUAGAAGGCACUGGGUACA			19.3	20.6
GUGGUCAGACAUGAGGAUCACCCAUGUGGAAUAAAUAAGGUUUAGGAUAUGGAAUAUAGGAUAUACCAGAAGGAAGGGUUGGUG			125	135
UGUCGGAGCAGAGGAUAUUACAUGAGGAUCACCCAUGUAUAAACCAAUAGCUGGAAACAGCAAUGUAAGAAGGCUGCUCCGACA	5.28	10.1		
AAUGCGGCAGGAUAUACAUGAGGAUCACCCAUGUAGAUCAGAUAUAUGGUCGAGCCAUGUAGAAGGGCCGCAAA	30.8	110		
GCAGACGUAGUGAGGAUAUGCUCUACCUCGGUAGAGCAGAAGGCACAUGAGGAUCACCCAUGUGGUUCCUCUGC	19.1	80.9		
